The target of assay [1] is T1, Trypanothione reductase (Trypanosoma brucei brucei, UniProt P39051). In words: Inhibition of recombinant trypanothione reductase from Trypanosoma brucei brucei S427 by DTNB-coupled spectrophotometric assay. The method, boiled down: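 Recombinant T. brucei brucei S427 TryR tested in a nonenzymatically coupled spectrophotometric assay, where DTNB reduction to TNB is followed as A412 increase. IC50 is the mean of independent duplicates (at least two replicates).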

For assay [2], the system named is Trypanosoma brucei brucei. As to the kind of experiment: Antitrypanosomal activity against blood stream form Trypanosoma brucei brucei by resazurin fluorescence-based viability assay. The class given is functional, organism-based. The method, boiled down: (§1)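 Bloodstream-form T. b. brucei parasites and MRC5 cells were assayed in resazurin fluorescence-based viability tests. […] Pentamidine served as the positive control in all T. brucei plates.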
A general note: The colour change of resazurin is a common sign of viable cells or microbes.

The next assay relates to MRC5. In words: Cytotoxicity against human MRC5 cells by resazurin fluorescence-based viability assay. The class given is cell-based. In outline: as §1
Assay [3] has as its target T1, Trypanothione reductase. As to the kind of experiment: Competitive inhibition of recombinant trypanothione reductase from Trypanosoma brucei brucei S427 by Lineweaver burk method.

Bounds are passed on as bounds.

T1 sequence (P39051 whole entry): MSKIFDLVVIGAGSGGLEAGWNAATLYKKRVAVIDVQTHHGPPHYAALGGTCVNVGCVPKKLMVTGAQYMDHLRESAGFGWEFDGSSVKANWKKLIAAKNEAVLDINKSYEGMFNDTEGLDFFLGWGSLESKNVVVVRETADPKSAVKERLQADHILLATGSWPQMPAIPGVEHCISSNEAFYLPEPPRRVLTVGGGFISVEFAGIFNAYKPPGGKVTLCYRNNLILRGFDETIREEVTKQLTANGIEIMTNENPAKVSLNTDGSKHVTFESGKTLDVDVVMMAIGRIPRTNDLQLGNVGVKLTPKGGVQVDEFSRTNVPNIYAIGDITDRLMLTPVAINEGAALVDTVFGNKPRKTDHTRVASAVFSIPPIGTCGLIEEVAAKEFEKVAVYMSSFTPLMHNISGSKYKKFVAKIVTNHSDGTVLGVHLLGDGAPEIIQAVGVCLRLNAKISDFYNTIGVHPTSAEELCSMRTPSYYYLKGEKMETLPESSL

Take `CC1=Nc2ccc(-c3ccncc3)cc2C(c2ccccc2)N1CCN1CCCCC1` (stereo unspecified): the IC50 on Trypanothione reductase [1] turned out to be 4.4 µM.
On the same count and under the same terms, next, `CC1=Nc2ccc(-c3ccsc3)cc2C(c2ccccc2)N1CCN1CCCCC1` (stereo unspecified): 0.79 µM.
Regarding `CC1=Nc2ccc(Cl)cc2C(c2cccc(F)c2)N1CCN1CCCCC1` (stereo unspecified), the concentration for a half-maximal effect (EC50) in assay [2] turned out to be 2 µM; in the assay on MRC5, 10 µM. For the same compound, on Trypanothione reductase [1], the concentration for half-maximal inhibition (IC50) was 0.9 µM.
For `COc1cccc(C2c3cc(Cl)ccc3N=C(C)N2CCN2CCCCC2)c1` (stereo unspecified), the IC50 at Trypanothione reductase [1] was determined as 28 µM.
Same read-out and setting: the figure for `CC1=Nc2ccc(Cl)cc2C(c2cccc(Cl)c2)N1CCN1CCCCC1` (stereo unspecified) is 1.2 µM; for `CCC1=Nc2ccc(Br)cc2C(c2ccccc2)N1CC(=O)OC` (racemic) it is 23 µM.
Still for that read-out and setting: the figure for `CC1=Nc2ccc(Br)cc2C(c2ccccc2)N1CC(=O)O` (racemic) is 37 µM; for `CC1=Nc2ccc(Br)cc2C(c2ccccc2)N1CC(=O)NN` (racemic) it is 15 µM; for `COC(=O)CN1C(CN2CCOCC2)=Nc2ccc(Br)cc2C1c1ccccc1` (racemic) it is 89 µM.
Still for that read-out and setting: next, `COC(=O)CN1C(CCN2CCOCC2)=Nc2ccc(Br)cc2C1c1ccccc1` (racemic): 93 µM; `COC(=O)CN1C(c2ccccc2)=Nc2ccc(C)cc2C1c1ccccc1` (racemic): over 100 µM.
As for `COC(=O)CN1C(c2cc(OC)c(OC)c(OC)c2)=Nc2ccc(C)cc2C1c1ccccc1` (racemic), at Trypanothione reductase [1], the IC50 is over 100 µM.
Take `CC1=Nc2ccc(Cl)cc2C(c2ccccc2)N1Cc1ccccc1` (racemic): the EC50 turned out to be 13 µM in assay [2] and 46 µM in the assay with MRC5. In addition, on Trypanothione reductase [1], the IC50 is 0.93 µM.
Regarding `CC1=Nc2ccc(Cl)cc2C(c2ccccc2)N1CCc1ccccc1` (racemic), the half-inhibitory concentration (IC50) at Trypanothione reductase [1] stood at 2 µM.
Same read-out and setting: the figure for `COc1ccccc1CN1C(C)=Nc2ccc(Cl)cc2C1c1ccccc1` (racemic) is 1.1 µM.
On to `CC1=Nc2ccc(Cl)cc2C(c2ccccc2)N1Cc1ccccc1F` (racemic), for which the EC50 in assay [2] stood at 14 µM; in the assay on MRC5 it was 36 µM. The half-inhibitory concentration (IC50) at Trypanothione reductase [1] amounted to 0.94 µM.
Consider `CC1=Nc2ccc(Cl)cc2C(c2ccccc2)N1Cc1cccc(Cl)c1` (racemic), for which, at Trypanothione reductase [1], the half-inhibitory concentration (IC50) was 3.5 µM.
As for `CC1=Nc2ccc(Cl)cc2C(c2ccccc2)N1Cc1cccc(C(F)(F)F)c1` (racemic), the IC50 at Trypanothione reductase [1] amounted to 1.5 µM.
For `CC1=Nc2ccc(Cl)cc2C(c2ccccc2)N1Cc1cccc(N(C)C)c1` (racemic), the EC50 was 6.4 µM in assay [2] and 27 µM with MRC5. The half-inhibitory concentration (IC50) on Trypanothione reductase [1] turned out to be 0.81 µM.
Take `CC1=Nc2ccc(Cl)cc2C(c2ccccc2)N1Cc1ccc(C)cc1` (racemic): the IC50 at Trypanothione reductase [1] came to 1.3 µM.
For the compound `CC1=Nc2ccc(Cl)cc2C(c2ccccc2)N1Cc1ccc(Cl)cc1` (racemic), the IC50 on Trypanothione reductase [1] was determined as 2.2 µM.
Still for that read-out and setting: next, `CC1=Nc2ccc(Cl)cc2C(c2ccccc2)N1Cc1ccc(C(F)(F)F)cc1` (racemic): 2.2 µM; `CCN1C(C)=Nc2ccc(Cl)cc2C1c1ccccc1` (racemic): 1.2 µM.
On to `CC1=Nc2ccc(Cl)cc2C(c2ccccc2)N1CCN1CCCCC1` (racemic), for which the concentration giving a half-maximal response (EC50) in assay [2] was 1.3 µM; with MRC5, 14 µM. Besides, on Trypanothione reductase [1], the concentration for half-maximal inhibition (IC50) worked out at 1.8 µM.
On to `CC1=Nc2ccc(Cl)cc2C(c2ccccc2)N1CCN1CCOCC1` (racemic), for which the IC50 at Trypanothione reductase [1] is 2.8 µM.
For `CC1=Nc2ccc(Cl)cc2C(c2ccccc2)N1CCN1CCN(C)CC1` (racemic), the inhibition constant (Ki) on Trypanothione reductase [3] was found to be 0.32 µM. Moreover, the IC50 at Trypanothione reductase [1] was 0.93 µM. Moreover, a half-maximal effect in the assay on MRC5 (EC50) was put at 4.6 µM.
For the compound `CC1=Nc2ccc(Cl)cc2C(c2ccccc2)N1CCN(C)C` (racemic), the 50% inhibitory concentration (IC50) on Trypanothione reductase [1] was 3.5 µM.
In the case of `CC1=Nc2ccc(Cl)cc2C(c2ccccc2)N1CCCN(C)C` (racemic), the 50% inhibitory concentration (IC50) at Trypanothione reductase [1] was 1 µM. In the assay on MRC5, this compound gave an EC50 of 2.7 µM.
For `CNCCN1C(C)=Nc2ccc(Cl)cc2C1c1ccccc1` (racemic), on Trypanothione reductase [1], the IC50 was 2 µM.
In the case of `CC1=Nc2ccc(Cl)cc2C(c2ccccc2)N1CCO` (racemic), the IC50 at Trypanothione reductase [1] was 1.7 µM.
Still for that read-out and setting: the figure for `CC1=Nc2ccc(Cl)cc2C(c2ccccc2)N1CCNC(=O)OC(C)(C)C` (racemic) is 2.6 µM; for `CC(=O)NCCN1C(C)=Nc2ccc(Cl)cc2C1c1ccccc1` (racemic) it is 2.1 µM.
On the same count and under the same terms, next, `CC1=Nc2ccc(Cl)cc2C(c2ccccc2)N1CCNC(=O)C1CC1` (racemic): 2.3 µM.
As to `O=C1CN2C(=Nc3ccc(Br)cc3C2c2ccccc2)CN1` (racemic), at Trypanothione reductase [1], the IC50 stood at 37 µM.
Still for that read-out and setting: next, `O=C1CN2C(=Nc3ccc(Br)cc3C2c2ccccc2)CCN1` (racemic): 39 µM; `COC(=O)CN1C(C)=Nc2ccc(Cl)cc2C1c1ccccc1` (racemic): 9.4 µM.
As to `COC(=O)CN1C(C)=Nc2ccc(Br)cc2C1c1ccccc1Cl` (racemic), the IC50 at Trypanothione reductase [1] is over 100 µM.
With `CCOC(=O)CN1C(C)=Nc2ccc(Br)cc2C1c1ccccc1` (racemic), on Trypanothione reductase [1], the IC50 came to 12 µM.
On the same count and under the same terms, next, `CC1=Nc2ccc(Cl)cc2C(c2ccccc2)N1CCNC(=O)c1ccccc1` (racemic): 1.7 µM; `CC1=Nc2ccc(Cl)cc2C(c2ccccc2)N1CCNC(=O)Cc1ccccc1` (racemic): 1.8 µM.
As to `COCC(=O)NCCN1C(C)=Nc2ccc(Cl)cc2C1c1ccccc1` (racemic), at Trypanothione reductase [1], the IC50 was found to be 1.3 µM.
Consider `CC1=Nc2ccc(Cl)cc2C(c2ccccc2)N1CCNC(=O)CN(C)C` (racemic), for which the values for the EC50 (in assay [2]; in the assay on MRC5) were 13 µM and 12 µM, respectively. Besides, at Trypanothione reductase [1], the concentration for half-maximal inhibition (IC50) was 0.81 µM.
As to `CC1=Nc2ccc(Cl)cc2C(c2ccccc2)N1CCN1CCN(C(=O)OC(C)(C)C)CC1` (racemic), the IC50 at Trypanothione reductase [1] was determined as 1.5 µM.
On the same count and under the same terms, next, `CC(=O)N1CCN(CCN2C(C)=Nc3ccc(Cl)cc3C2c2ccccc2)CC1` (racemic): 1.7 µM; `CC1=Nc2ccc(Cl)cc2C(c2ccccc2)N1CCN1CCN(C(=O)C2CC2)CC1` (racemic): 1.5 µM.
On the same count and under the same terms, next, `CC1=Nc2ccc(Cl)cc2C(c2ccccc2)N1CCN1CCN(C(=O)c2ccccc2)CC1` (racemic): 1.6 µM.
`CC1=Nc2ccc(Cl)cc2C(c2ccccc2)N1CCN1CCN(C(=O)c2ccco2)CC1` (racemic): the figures for the EC50 (in assay [2]; in the assay with MRC5) were 10 µM and 23 µM, respectively. The IC50 at Trypanothione reductase [1] came to 0.42 µM.
`CC1=Nc2ccc(Cl)cc2C(c2ccccc2)N1CCN1CCN(C(=O)Cc2ccccc2)CC1` (racemic): the IC50 on Trypanothione reductase [1] amounted to 2 µM.
On the same count and under the same terms, next, `COCC(=O)N1CCN(CCN2C(C)=Nc3ccc(Cl)cc3C2c2ccccc2)CC1` (racemic): 1.6 µM.
On to `CC1=Nc2ccccc2C(c2ccccc2)N1CCN1CCCCC1` (racemic), for which the concentration for a half-maximal effect (EC50) worked out at 12 µM in assay [2] and 23 µM in the assay with MRC5. Moreover, the half-inhibitory concentration (IC50) on Trypanothione reductase [1] came to 0.78 µM.
Taken in the same sequence, the figures for `CC1=Nc2ccc(Br)cc2C(c2ccccc2)N1CCN1CCCCC1` (racemic) were 0.44 µM, 8.4 µM and 0.79 µM.
For `CC1=Nc2ccc(-c3ccco3)cc2C(c2ccccc2)N1CCN1CCCCC1` (racemic), the IC50 on Trypanothione reductase [1] stood at 1.3 µM.
Take `CC1=Nc2ccc(I)cc2C(c2ccccc2)N1CCN1CCCCC1` (racemic): the EC50 in assay [2] worked out at 0.55 µM; in the assay with MRC5, 6.8 µM. For the same compound, at Trypanothione reductase [1], the half-inhibitory concentration (IC50) turned out to be 0.35 µM.
As to `CC1=Nc2ccc(-c3ccccc3)cc2C(c2ccccc2)N1CCN1CCCCC1` (racemic), the EC50 in assay [2] was 0.75 µM; in the assay on MRC5, 3.4 µM. On Trypanothione reductase [1], the IC50 stood at 7.3 µM.
For `CC1=Nc2ccc(-c3cccc4ccccc34)cc2C(c2ccccc2)N1CCN1CCCCC1` (racemic), the concentration for half-maximal inhibition (IC50) at Trypanothione reductase [1] came out at 8 µM.
Turning to `CC1=Nc2ccc(-c3cc4ccccc4o3)cc2C(c2ccccc2)N1CCN1CCCCC1` (racemic), the IC50 at Trypanothione reductase [1] came to 8.5 µM.
With `CC1=Nc2c(-c3ccccc3)cc(Cl)cc2C(c2ccccc2)N1CCCN(C)C` (racemic), the IC50 on Trypanothione reductase [1] came out at 24 µM.
Same read-out and setting: next, `CC1=Nc2ccc(Cl)cc2C(c2ccc(Cl)c(Cl)c2)N1CCN1CCCCC1` (racemic): 1.3 µM; `CC1=Nc2ccc(Cl)cc2C(c2ccc(C(C)(C)C)cc2)N1CCN1CCCCC1` (racemic): 7.9 µM; `CC1=Nc2ccc(Cl)cc2C(C2CCCCC2)N1CCN1CCCCC1` (racemic): 27 µM.
The same measure, in the same setting: the figure for `CC1=Nc2ccc(Cl)cc2C(O)(c2ccc(F)cc2)N1CCN1CCCCC1` (racemic) is 8.3 µM; for `COc1ccc(C2(O)c3cc(Cl)ccc3N=C(C)N2CCN2CCCCC2)cc1` (racemic) it is 4.9 µM.
In the case of `CC1=Nc2ccc(Cl)cc2C(O)(c2ccc(C)cc2)N1CCN1CCCCC1` (racemic), the EC50 is 1.5 µM in assay [2] and 5.7 µM in the assay with MRC5. The IC50 at Trypanothione reductase [1] came to 0.71 µM.
Regarding `CC1=Nc2ccc(Cl)cc2C(c2ccc(Cl)cc2)N1CCN1CCCCC1` (racemic), the IC50 at Trypanothione reductase [1] was 0.73 µM.
On the same count and under the same terms, next, `CC1=Nc2ccc(Cl)cc2C(c2ccc(F)cc2)N1CCN1CCCCC1` (racemic): 4.9 µM.
Still for that read-out and setting: the figure for `COc1ccc(C2c3cc(Cl)ccc3N=C(C)N2CCN2CCCCC2)cc1` (racemic) is 1.5 µM.
As for `CC1=Nc2ccc(Cl)cc2C(c2ccc(C)cc2)N1CCN1CCCCC1` (racemic), the results for the concentration giving a half-maximal response (EC50) (in assay [2]; in the assay with MRC5) were 1.4 µM and 5 µM, respectively. Further, the IC50 at Trypanothione reductase [1] was 0.59 µM.
Turning to `CC1=Nc2ccc(Cl)cc2C(c2cccc(C)c2)N1CCN1CCCCC1` (racemic), at Trypanothione reductase [1], the concentration for half-maximal inhibition (IC50) is 4.6 µM.
On the same count and under the same terms, next, `CC1=Nc2ccc(Cl)cc2C(c2ccc(C)c(C)c2)N1CCN1CCCCC1` (racemic): 6.8 µM; `CC1=Nc2ccc(Cl)cc2C(Cc2ccccc2)N1CCN1CCCCC1` (racemic): 50 µM; `CC1=Nc2ccc(Cl)cc2C(c2ccc(O)cc2)N1CCN1CCCCC1` (racemic): 20 µM.
The same measure, in the same setting: next, `CC1=Nc2ccc(Cl)cc2C(c2cccc(O)c2)N1CCN1CCCCC1` (racemic): 1.6 µM.

What is called IC50 is the concentration at which inhibition is half-maximal. For orientation: EC50 means the concentration that produces a half-maximal response. Read a low EC50 as a more potent agent. A word on the Ki: it is a measure of affinity in units of concentration, obtained from inhibition or displacement.

(Values after ChEMBL document CHEMBL1833819, “Dihydroquinazolines as a novel class of Trypanosoma brucei trypanothione reductase inhibitors: discovery, synthesis, and characterization of their binding mode by protein crystallography” (J Med Chem, 2011).)
